The values below come from PubChem BioAssay AID588422 (The Scripps Research Institute Molecular Screening Center, 2011).

In the assay the target is Protein-arginine deiminase type-4 (Homo sapiens) (UniProt Q9UM07). The assay is described as follows: recombinant human PAD4 inhibitors – biochemical, BAEE substrate, citrulline absorbance, 0-60 µM range, late-stage follow-up (AID 588422). To be noted: recombinant PAD4, BAEE citrulline colorimetric absorbance. The method in brief:
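System: recombinant PAD4 / Quantity: PAD4 enzyme at 0.2 µM / Also added: BAEE substrate at 10 mM / Compound dosing: 7-point dilution series, 0 to 60 µM final / Schedule: Enzyme–compound preincubation 15 min at 37 °C, then 15 min BAEE reaction / Detection: citrulline colour reaction, A540 / Replication: duplicate measurements per concentration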

Activity calls are given as the source filed them.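 How the source made its calls: active means IC50 at or below 1 µM; inactive means the rest.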

Chain of Protein-arginine deiminase type-4 (Homo sapiens) (Q9UM07 whole entry, looked up): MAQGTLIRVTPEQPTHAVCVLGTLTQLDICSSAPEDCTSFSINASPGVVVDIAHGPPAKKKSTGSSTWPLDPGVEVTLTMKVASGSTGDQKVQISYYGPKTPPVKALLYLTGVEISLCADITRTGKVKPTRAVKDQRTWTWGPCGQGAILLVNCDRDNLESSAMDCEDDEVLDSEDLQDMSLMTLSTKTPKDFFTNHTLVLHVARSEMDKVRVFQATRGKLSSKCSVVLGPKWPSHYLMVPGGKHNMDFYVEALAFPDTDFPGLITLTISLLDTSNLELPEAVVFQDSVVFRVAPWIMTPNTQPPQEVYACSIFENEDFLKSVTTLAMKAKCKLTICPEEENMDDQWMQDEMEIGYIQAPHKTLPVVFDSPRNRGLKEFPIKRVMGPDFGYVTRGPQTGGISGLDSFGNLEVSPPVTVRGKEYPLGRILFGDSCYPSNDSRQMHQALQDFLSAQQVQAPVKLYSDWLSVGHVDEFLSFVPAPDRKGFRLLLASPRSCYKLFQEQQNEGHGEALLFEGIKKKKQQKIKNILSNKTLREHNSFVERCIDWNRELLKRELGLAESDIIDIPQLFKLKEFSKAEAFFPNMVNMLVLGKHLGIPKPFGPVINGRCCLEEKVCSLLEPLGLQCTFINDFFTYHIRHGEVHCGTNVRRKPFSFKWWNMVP

For the compound `COC(=O)c1cccc(-c2ccc3c(n2)C(=O)C(Br)=CC3=O)n1`, the IC50 result was “inactive”.
